Calls of active or inactive are those of the source. The calls are words filed in the database; no cut-off is given here.
Tests used:
[1] = Cytotoxicity against human GM00637 cells after 24 hrs by MTT assay; type: cell-based; details: GM00637, 24 h
Method in brief: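 Cells seeded at 10,000 per well and left 48 h to adhere, then exposed to test solutions in DMSO (2.5% final) for 24 h at 37 °C under humidified 5% CO₂. MTT read-out at 550 nm with 690 nm reference. Viability is expressed as percent of DMSO-only control. IC50 is the concentration reducing mean viability to 50% of control, estimated by nonlinear regression of dose-response curves.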

PD20i = test: Cytotoxicity against FANCD2-deficient human PD20i cells at 0.001 uM after 24 hrs by MTT assay; type: functional, cell-based
Method in brief: (§1)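 PD20i and PD20:RV human fibroblasts grown in alpha-MEM with 15% uninactivated FBS, penicillin–streptomycin, 2 mM L-glutamine, 37 °C, 5% CO₂. Cells seeded at 10,000/well, both lines in parallel on the same plate, adhered 48 h. Compound added in DMSO (2.5% final), 24 h at 37 °C. MTT read at 550 nm (690 nm reference). Viability as % of DMSO-only control, mean of at least three independent experiments.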

Homo sapiens = species: Homo sapiens; test: Cytotoxicity against wild type FANCD2 expressing human PD20:RV cells at 0.001 uM after 24 hrs by MTT assay; type: functional, cell-based; method in brief: as §1

CCn1cnc2c1C(=O)C=CC2=O
IC50 [1]: 580 nM

O=C1C(N2CC2)=CC(=O)c2c1nc1n2CCCCC1
IC50 [1]: 560 nM

O=C1C(N2CC2)=CC(=O)c2c1nc1n2CCCC1
IC50 [1]: 1060 nM

COC1=CC(=O)c2c(nc3n2CCCC3)C1=O
IC50 [1]: > 1500 nM

COc1ccc(OC)c2c1ncn2C[C@@H]1CN1C(c1ccccc1)(c1ccccc1)c1ccccc1 (stereo not given in full)
IC50 [1]: 1260 nM

CO[C@@]12[C@H](COC(N)=O)C3=C(C(=O)C(C)=C(N)C3=O)N1C[C@@H]1N[C@@H]12 [MITOMYCIN]
IC50 [1]: 900 nM

COC1=CC(=O)c2c(nc3n2CCC3)C1=O
Activity (PD20i): inactive | IC50 [1]: 360 nM

O=C1C(N2CC2)=CC(=O)c2c1nc1n2CCC1
Activity (PD20i): Active | Activity (Homo sapiens): Active | IC50 [1]: 290 nM

O=C1C=CC(=O)c2c1ncn2C[C@@H]1CN1C(c1ccccc1)(c1ccccc1)c1ccccc1 (stereo not given in full)
Activity (PD20i): Active | IC50 [1]: 150 nM

CCn1cnc2c(OC)ccc(OC)c21
IC50 [1]: > 10000 nM

COC1=CC(=O)c2c(nc3n2CCCCC3)C1=O
IC50 [1]: > 1500 nM

Reference: ChEMBL document CHEMBL1157849, “The influence of the aziridinyl substituent of benzimidazoles and benzimidazolequinones on toxicity towards normal and Fanconi anaemia cells” (Eur J Med Chem, 2010)
